Laboratory results reported in ChEMBL document CHEMBL4477177, “Antituberculosis Activity of a Naturally Occurring Flavonoid, Isorhamnetin” (J Nat Prod, 2016).
≈ marks a conversion by molar mass, not a printed value. Calls of active or inactive are those of the source. The rule behind the calls is not given here.

Assays:
[1] = tested on: Mycobacterium tuberculosis; test: Antitubercular activity against Mycobacterium tuberculosis H37Rv P887 at 158 uM incubated for 1 to 9 days by inverted microscopic analysis; format: functional
Procedure, shortened: (§1)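 Bacteria immobilised in 0.5% agarose within microfluidic channels of a 96-well chip. Compound (0–632 μM; rifampicin 0–19.4 μM) supplied in Middlebrook 7H9 with 10% OADC and allowed to diffuse in. Incubated at 37 °C; channel boundary imaged by inverted microscopy (40×) at 1, 3, 5, 7 and 9 days. MIC90 taken as lowest concentration giving 90% growth inhibition. Triplicate.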

[2] = tested on: Mycobacterium tuberculosis; test: Antitubercular activity against Mycobacterium tuberculosis H37Rv P887 incubated for 1 to 9 days by inverted microscopic analysis; format: functional; procedure, shortened: as §1
[3] = tested on: Mycobacterium tuberculosis; test: Antitubercular activity against MDR Mycobacterium tuberculosis M22 incubated for 1 to 9 days by inverted microscopic analysis; format: functional; procedure, shortened: as §1
[4] = tested on: Mycobacterium tuberculosis; test: Antitubercular activity against MDR Mycobacterium tuberculosis X23 incubated for 1 to 9 days by inverted microscopic analysis; format: functional
[5] = tested on: Mycobacterium tuberculosis; test: Antitubercular activity against XDR Mycobacterium tuberculosis X24 incubated for 1 to 9 days by inverted microscopic analysis; format: functional; procedure, shortened: as §1
[6] = tested on: Mycobacterium tuberculosis; test: Antitubercular activity against XDR Mycobacterium tuberculosis X59 incubated for 1 to 9 days by inverted microscopic analysis; format: functional; procedure, shortened: as §1
[7] = Lipophilicity, logP of the compound; format: physicochemical; conditions: octanol/water
MRC5 [8] = test: Antiinflammatory activity against IFN-gamma-stimulated human MRC5 cells assessed as reduction of IL-1beta mRNA level at 20 uM incubated for 3 hrs by RT-PCR analysis relative to control; format: functional; set-up: scale not given: the % may be the effect or the level left
Procedure, shortened: (§2)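 MRC-5 cells cultured in DMEM with 10% FBS at 37 °C, 5% CO2, then stimulated with or without 20 ng/mL IFN-γ in presence or absence of test agent for 3 h. Competitive RT-PCR; targets amplified 25 cycles (annealing 57 °C). Band densitometry expressed relative to β-actin mRNA. Mean ± SD.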

MRC5 [9] = test: Antiinflammatory activity against IFN-gamma-stimulated human MRC5 cells assessed as reduction of IL-6 mRNA level at 20 uM incubated for 3 hrs by RT-PCR analysis relative to control; format: functional; set-up: scale not given: the % may be the effect or the level left; procedure, shortened: as §2
MRC5 [10] = test: Antiinflammatory activity against IFN-gamma-stimulated human MRC5 cells assessed as reduction of IL-12 mRNA level at 20 uM incubated for 3 hrs by RT-PCR analysis relative to control; format: functional; set-up: scale not given: the % may be the effect or the level left; procedure, shortened: as §2
MRC5 [11] = test: Antiinflammatory activity against IFN-gamma-stimulated human MRC5 cells assessed as reduction of TNF-alpha mRNA level at 20 uM incubated for 3 hrs by RT-PCR analysis relative to control; format: functional; set-up: scale not given: the % may be the effect or the level left; procedure, shortened: as §2
MRC5 [12] = test: Antiinflammatory activity against IFN-gamma-stimulated human MRC5 cells assessed as reduction of MMP-1 mRNA level at 20 uM incubated for 3 hrs by RT-PCR analysis relative to control; format: functional; set-up: scale not given: the % may be the effect or the level left; procedure, shortened: as §2
[13] = target: Mitogen-activated protein kinase; ERK1/ERK2 (Homo sapiens) (UniProt P27361+P28482); test: Downregulation of ERK1/2 phosphorylation in IFN-gamma-induced human MRC5 cells at 20 uM pretreated for 1 hr followed by IFN-gamma stimulation for 3 hrs by Western blot analysis; format: cell-based
Sequence of Mitogen-activated protein kinase; ERK1/ERK2 (Homo sapiens) (P27361 whole entry, looked up): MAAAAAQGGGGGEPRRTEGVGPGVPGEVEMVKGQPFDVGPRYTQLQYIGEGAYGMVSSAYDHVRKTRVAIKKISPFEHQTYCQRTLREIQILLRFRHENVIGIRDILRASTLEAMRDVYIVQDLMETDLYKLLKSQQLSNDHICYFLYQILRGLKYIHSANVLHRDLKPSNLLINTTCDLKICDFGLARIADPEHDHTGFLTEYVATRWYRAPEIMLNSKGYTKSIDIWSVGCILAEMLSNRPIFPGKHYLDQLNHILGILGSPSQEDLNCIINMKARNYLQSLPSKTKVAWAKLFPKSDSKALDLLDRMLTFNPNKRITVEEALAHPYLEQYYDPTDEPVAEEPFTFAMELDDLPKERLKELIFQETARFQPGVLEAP
Sequence of Mitogen-activated protein kinase; ERK1/ERK2 (Homo sapiens) (P28482 whole entry, looked up): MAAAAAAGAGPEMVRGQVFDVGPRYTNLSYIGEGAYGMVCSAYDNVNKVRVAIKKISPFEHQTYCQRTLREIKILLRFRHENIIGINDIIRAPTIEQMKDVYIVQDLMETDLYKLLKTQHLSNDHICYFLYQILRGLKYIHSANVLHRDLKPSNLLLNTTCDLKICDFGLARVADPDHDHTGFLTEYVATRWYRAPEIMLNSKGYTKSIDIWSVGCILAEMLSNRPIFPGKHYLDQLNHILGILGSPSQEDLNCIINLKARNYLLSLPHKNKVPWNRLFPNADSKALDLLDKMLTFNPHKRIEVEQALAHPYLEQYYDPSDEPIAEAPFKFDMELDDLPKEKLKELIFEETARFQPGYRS
Procedure, shortened: (§3)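 MRC-5 cells pretreated with 20 μM agent for 1 h, then 20 ng/mL IFN-γ for 3 h. Cytoplasmic lysates prepared; 20 μg protein run on 10% SDS-PAGE and transferred to PVDF. Membranes blocked in 5% BSA/TBST and probed overnight at 4 °C with phospho-specific and total MAPK antibodies. β-Actin used as loading control.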

[14] = target: T1, MAP kinase p38 (Homo sapiens) (UniProt O15264+Q15759+Q16539+P53778); test: Downregulation of p38 phosphorylation in IFN-gamma-induced human MRC5 cells at 20 uM pretreated for 1 hr followed by IFN-gamma stimulation for 3 hrs by Western blot analysis; format: cell-based; procedure, shortened: as §3
[15] = target: Mitogen-activated protein kinase 8/9 (Homo sapiens) (UniProt P45983+P45984); test: Downregulation of JNK1/2 phosphorylation in IFN-gamma-induced human MRC5 cells at 20 uM pretreated for 1 hr followed by IFN-gamma stimulation for 3 hrs by Western blot analysis; format: cell-based; procedure, shortened: as §3
Sequence of Mitogen-activated protein kinase 8/9 (Homo sapiens) (P45983 whole entry, looked up): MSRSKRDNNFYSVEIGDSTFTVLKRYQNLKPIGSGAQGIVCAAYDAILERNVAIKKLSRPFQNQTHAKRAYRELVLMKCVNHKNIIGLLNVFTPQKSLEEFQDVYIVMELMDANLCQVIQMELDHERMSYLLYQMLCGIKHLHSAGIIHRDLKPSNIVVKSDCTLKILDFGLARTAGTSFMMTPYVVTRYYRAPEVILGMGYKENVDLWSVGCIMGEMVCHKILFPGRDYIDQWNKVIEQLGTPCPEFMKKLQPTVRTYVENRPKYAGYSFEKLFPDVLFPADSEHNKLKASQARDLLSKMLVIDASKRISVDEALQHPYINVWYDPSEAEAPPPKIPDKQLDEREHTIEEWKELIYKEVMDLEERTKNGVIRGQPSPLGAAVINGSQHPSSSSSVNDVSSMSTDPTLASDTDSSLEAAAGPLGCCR
Sequence of Mitogen-activated protein kinase 8/9 (Homo sapiens) (P45984 whole entry, looked up): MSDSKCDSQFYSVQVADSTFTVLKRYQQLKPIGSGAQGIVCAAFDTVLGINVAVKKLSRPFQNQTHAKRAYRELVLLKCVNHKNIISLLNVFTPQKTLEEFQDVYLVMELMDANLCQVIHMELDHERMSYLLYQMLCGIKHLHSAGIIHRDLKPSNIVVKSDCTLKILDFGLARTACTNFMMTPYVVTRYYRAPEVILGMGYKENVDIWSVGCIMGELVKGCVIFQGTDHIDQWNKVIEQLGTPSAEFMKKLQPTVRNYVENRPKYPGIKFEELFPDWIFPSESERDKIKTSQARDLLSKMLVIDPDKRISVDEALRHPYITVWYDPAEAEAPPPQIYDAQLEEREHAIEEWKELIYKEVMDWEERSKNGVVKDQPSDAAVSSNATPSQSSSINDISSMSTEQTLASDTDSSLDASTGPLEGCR

MRC5 [16] = test: Antiinflammatory activity against IFN-gamma-stimulated human MRC5 cells assessed as reduction of TNF-alpha production at 5 uM after 24 hrs by ELISA relative to control; format: functional; set-up: scale not given: the % may be the effect or the level left
Procedure, shortened: (§4)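 MRC-5 cells stimulated with IFN-γ and exposed to test agent for 24 h. TNF-α and IL-12 in culture media measured by sandwich ELISA: capture antibody coated overnight at 4 °C, blocking 1 h, sample 2 h at RT, detection antibody 1 h, TMB substrate, stopped with 1 N H2SO4, OD 450 nm. Mean ± SD of at least three independent experiments.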

MRC5 [17] = test: Antiinflammatory activity against IFN-gamma-stimulated human MRC5 cells assessed as reduction of TNF-alpha production at 10 uM after 24 hrs by ELISA relative to control; format: functional; set-up: scale not given: the % may be the effect or the level left; procedure, shortened: as §4
MRC5 [18] = test: Antiinflammatory activity against IFN-gamma-stimulated human MRC5 cells assessed as reduction of IL-12 production at 5 uM after 24 hrs by ELISA relative to control; format: functional; set-up: scale not given: the % may be the effect or the level left; procedure, shortened: as §4
MRC5 [19] = test: Antiinflammatory activity against IFN-gamma-stimulated human MRC5 cells assessed as reduction of IL-12 production at 10 uM after 24 hrs by ELISA relative to control; format: functional; set-up: scale not given: the % may be the effect or the level left; procedure, shortened: as §4
Mus musculus [20] = test: Antiinflammatory activity against LPS-induced BALB/c mouse lung inflammation model assessed as lowering of IL-12 level at 0.01 to 0.5 mg/kg, ip administered for 1 hr followed by LPS stimulation for 12 hrs relative to vehicle-treated control; format: functional, organism-based
Procedure, shortened: (§5)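 Female BALB/c mice, 6 weeks old, acclimatised 1 week; 6 groups of 3. Test agent (0.01, 0.1 or 0.5 mg/kg) given ip; 1 h later LPS 10 mg/kg ip in PBS. Sacrifice at 12 h. Whole lungs homogenised in NP-40 lysis buffer at 4 °C and centrifuged. Cytokines in supernatant measured by ELISA (OD 450 nm).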

Mus musculus [21] = test: Antiinflammatory activity against LPS-induced BALB/c mouse lung inflammation model assessed as lowering of IL-1beta level at 0.01 to 0.5 mg/kg, ip administered for 1 hr followed by LPS stimulation for 12 hrs relative to vehicle-treated control; format: functional, organism-based; procedure, shortened: as §5
Mus musculus [22] = test: Antiinflammatory activity against LPS-induced BALB/c mouse lung inflammation model assessed as lowering of IL-6 level at 0.01 to 0.5 mg/kg, ip administered for 1 hr followed by LPS stimulation for 12 hrs relative to vehicle-treated control; format: functional, organism-based; procedure, shortened: as §5
Mus musculus [23] = test: Antiinflammatory activity against LPS-induced BALB/c mouse lung inflammation model assessed as lowering of IFN-gamma level at 0.01 to 0.5 mg/kg, ip administered for 1 hr followed by LPS stimulation for 12 hrs relative to vehicle-treated control; format: functional, organism-based; procedure, shortened: as §5
[24] = Toxicity in mouse at 0.01 to 0.5 mg/kg assessed as irritability; format: organism-based; conditions: in vivo
[25] = Toxicity in mouse at 0.01 to 0.5 mg/kg assessed as twisting; format: organism-based; conditions: in vivo
[26] = Toxicity in mouse at 0.01 to 0.5 mg/kg assessed as breathing; format: organism-based; conditions: in vivo
[27] = Toxicity in mouse at 0.01 to 0.5 mg/kg assessed as weight loss; format: organism-based; conditions: in vivo
[28] = Toxicity in mouse at 0.01 to 0.5 mg/kg assessed as death; format: organism-based; conditions: in vivo
[29] = Toxicity in mouse at 0.01 to 0.5 mg/kg assessed as change in AST level; format: organism-based; conditions: in vivo
Procedure, shortened: (§6)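 BALB/c mice, 3 per group, given 0.01, 0.1 or 0.5 mg/kg ip; LPS 10 mg/kg ip 1 h later. Sacrificed at 12 h. Serum AST, ALT and BUN measured on an automated clinical analyser. Mean ± SD.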

[30] = Toxicity in mouse at 0.01 to 0.5 mg/kg assessed as change in ALT level; format: organism-based; conditions: in vivo; procedure, shortened: as §6
[31] = Toxicity in mouse at 0.01 to 0.5 mg/kg assessed as change in BUN level; format: organism-based; conditions: in vivo; procedure, shortened: as §6
[32] = Cytotoxicity against human HaCaT cells assessed as cell survival rate at 158 uM after 24 hrs by MTT assay; format: cell-based; conditions: read-out: Survival
Procedure, shortened: (§7)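 Cells treated for 24 h with test agent (0–400 μM) or rifampicin (0–16 μM), then MTT assay. Survival taken as A570 of treated cells over A570 of untreated cells, as a percentage. Average of triplicates from three independent experiments.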

[33] = Cytotoxicity against mouse NIH/3T3 cells assessed as cell survival rate at 158 uM after 24 hrs by MTT assay; format: cell-based, NIH3T3; conditions: read-out: Survival; procedure, shortened: as §7
[34] = Cytotoxicity against human MRC5 cells assessed as cell survival rate at 158 uM after 24 hrs by MTT assay; format: cell-based; conditions: read-out: Survival; procedure, shortened: as §7
[35] = Cytotoxicity against human HaCaT cells assessed as cell survival rate at 316 uM after 24 hrs by MTT assay; format: cell-based; conditions: read-out: Survival; procedure, shortened: as §7
[36] = Cytotoxicity against mouse NIH/3T3 cells assessed as cell survival rate at 316 uM after 24 hrs by MTT assay; format: cell-based, NIH3T3; conditions: read-out: Survival; procedure, shortened: as §7
[37] = Cytotoxicity against human MRC5 cells assessed as cell survival rate at 316 uM after 24 hrs by MTT assay; format: cell-based; conditions: read-out: Survival; procedure, shortened: as §7
[38] = Cytotoxicity against human HaCaT cells assessed as cell survival rate at 400 uM after 24 hrs by MTT assay; format: cell-based; conditions: read-out: Survival; procedure, shortened: as §7
[39] = Cytotoxicity against mouse NIH/3T3 cells assessed as cell survival rate at 400 uM after 24 hrs by MTT assay; format: cell-based, NIH3T3; conditions: read-out: Survival; procedure, shortened: as §7
[40] = target: Mitogen-activated protein kinase 3 (Homo sapiens) (UniProt P27361); test: Binding affinity to human ERK1 expressed in Escherichia coli BL21 by fluorescence quenching based spectrofluorometric analysis
Sequence of Mitogen-activated protein kinase 3 (Homo sapiens) (P27361 whole entry): as the sequence (P27361 whole entry, looked up) above
Procedure, shortened: (§8)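 C-terminally His6-tagged ERK1 or p38 MAPK expressed in E. coli and purified. Protein at 10 μM in 50 mM sodium phosphate, 100 mM NaCl, pH 8.0, titrated with ligand to 1:10 protein:ligand. Excitation 290 nm, emission 290–500 nm. Binding constant K derived from fluorescence quenching.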

[41] = target: T1, MAP kinase p38 (Homo sapiens); test: Binding affinity to human C-terminally His-tagged p38 expressed in Escherichia coli BL21 by fluorescence quenching based spectrofluorometric analysis; procedure, shortened: as §8
[42] = tested on: Mycobacterium tuberculosis; test: Antitubercular activity against Mycobacterium tuberculosis H37Rv ATCC 27294 incubated for 7 days by resazurin assay; format: functional; conditions: H37Rv ATCC 27294, 168 h

## COc1cc(-c2oc3cc(O)cc(O)c3c(=O)c2O)ccc1O [ISORHAMNETIN]
[1]
  inhibition at 158 µM: 90%
[2]
  MIC90: 158 µM (≈ 50 µg/mL)
[3]
  MIC90: 316 µM (≈ 99.9 µg/mL)
[4]
  MIC90: 316 µM (≈ 99.9 µg/mL)
[5]
  MIC90: 316 µM (≈ 99.9 µg/mL)
[6]
  MIC90: 316 µM (≈ 99.9 µg/mL)
[7]
  logP: 1.86
MRC5 [8]
  Activity: 39%
MRC5 [9]
  Activity: 69%
MRC5 [10]
  Activity: 76%
MRC5 [11]
  Activity: 56%
MRC5 [12]
  Activity: 41%
[13]
  Activity: Active
[14]
  Activity: Active
[15]
  Activity: inactive
MRC5 [16]
  Activity: 37.5%
MRC5 [17]
  Activity: 43.75%
MRC5 [18]
  Activity: 45%
MRC5 [19]
  Activity: 50%
Mus musculus [20]
  Activity: Active
Mus musculus [21]
  Activity: Active
Mus musculus [22]
  Activity: Active
Mus musculus [23]
  Activity: Active
[24]
  Activity: Non-Toxic
[25]
  Activity: Non-Toxic
[26]
  Activity: Non-Toxic
[27]
  Activity: Non-Toxic
[28]
  Activity: Non-Toxic
[29]
  Activity: Non-Toxic
[30]
  Activity: Non-Toxic
[31]
  Activity: Non-Toxic
[32]
  viability at 24 h, 158 µM: 90%
[33]
  viability at 24 h, 158 µM: 78%
[34]
  viability at 24 h, 158 µM: 54%
[35]
  viability at 24 h, 316 µM: 71%
[36]
  viability at 24 h, 316 µM: 63%
[37]
  viability at 24 h, 316 µM: 47%
[38]
  viability at 24 h, 400 µM: 66%
[39]
  viability at 24 h, 400 µM: 58%
[40]
  K: 4.46 ×10⁶ /M
[41]
  K: 7.6 ×10⁶ /M

## O=c1cc(-c2ccc(O)c(O)c2)oc2cc(O)cc(O)c12 [LUTEOLIN]
[42]
  MIC: 827 µM (≈ 237 µg/mL)
